Compounds with a hit are over-represented: about 3.7% of the library has one in this group of screens.
hERG protect: hERG rescue from dofetilide block, primary screen, cell-based, CHO-hERG, FluxOR thallium flux, dofetilide IC70; dofetilide IC70 present; Voltage-gated inwardly rectifying potassium channel KCNH2 (Homo sapiens), Q12809; hit rate 0.51% among 310,000; AID 1511, 2009; activation (rescue from dofetilide block), less the hit threshold, % at 10 µM;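 active = activation above the mean of controls blocked by dofetilide plus 5 SD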;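 note: thallium influx through hERG after potassium depolarization seen as dye fluorescence rise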
KCNQ1 pot: potentiators or activators of KCNQ1 channel, primary screen, cell-based, thallium flux, high-throughput | CHO-K1 KCNQ1, thallium flux FluxOR fluorescence; stronger effect = higher value | B-score at 10 µM | hit rate 0.35% among 310,000;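 active = fluorescence ratio B-score, a plate-corrected score, at least three library SD, with initial intensity B-score within 5 SD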
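Medium – assay buffer, equal DMSO in all wells · Material – CHO-K1 cell line with stable KCNQ1 potassium channel expression · Signal – kinetic FluxOR thallium fluorescence, 10-s 1-Hz baseline, 110-s post-stimulus read · Compound – single concentration per compound, DMSO matched to controls · Schedule – 37 °C overnight plating, 90-min dark dye load, 20-min compound pretreatment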
KCNK9 block: KCNK9 potassium channel inhibitors, primary screen, HEK293 cells, thallium flux; FluxOR thallium flux fluorescence; stronger effect = lower value; hit rate 1.2% among 310,000; B-score at 10 µM;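 active = ratio B-score over 3 SD below the library mean, with starting fluorescence within 5 SD of its mean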;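 note: negative B-score means less thallium flux so channel inhibition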
Target sequence (Q9NPC2 whole entry, looked up): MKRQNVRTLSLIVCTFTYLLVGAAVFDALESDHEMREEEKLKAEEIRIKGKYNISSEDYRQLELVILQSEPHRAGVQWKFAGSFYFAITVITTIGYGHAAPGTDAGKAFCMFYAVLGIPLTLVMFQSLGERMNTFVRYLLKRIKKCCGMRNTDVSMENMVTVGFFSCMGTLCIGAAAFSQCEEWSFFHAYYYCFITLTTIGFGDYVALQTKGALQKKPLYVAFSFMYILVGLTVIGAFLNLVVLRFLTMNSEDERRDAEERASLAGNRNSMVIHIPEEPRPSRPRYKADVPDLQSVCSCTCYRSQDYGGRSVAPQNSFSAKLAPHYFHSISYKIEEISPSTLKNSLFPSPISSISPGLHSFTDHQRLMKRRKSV
KCNQ1 block: inhibitors of human KCNQ1 channel, primary screen, cell-based, thallium flux, high-throughput. B-score at 10 µM. CHO-K1 KCNQ1, FluxOR thallium flux fluorescence; stronger effect = higher value. AID 2642, 2010. hit rate 1.3% among 310,000;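 active = compounds whose thallium flux B-score, printed positive for inhibition, exceeds three library SD while starting fluorescence stays within three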;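 note: channel opened by potassium depolarization with thallium stimulus after 20 min compound exposure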
Kir21 block: inhibitors of mouse Kir2.1 inward-rectifier potassium channel; B-score at 10 µM; AID 1672, 2009; hit rate 0.85% among 310,000; HEK293-Kir2.1, FluxOR thallium flux fluorescence; stronger effect = lower value; Inward rectifier potassium channel 2 (Mus musculus), P35561;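 active = fluorescence ratio B-score at or below minus 3 SD of library scores, with starting-brightness B-score within 2 SD, cut at about -4.2 in these data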;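 note: channel flux triggered by added potassium and thallium sulfate stimulus; B-score of peak minus minimum fluorescence over baseline after thallium stimulus; more negative B-score means stronger Kir2.1 block with less thallium influx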
KCNK3 block: human KCNK3 channel inhibitors, primary screen, CHO cells, FluxOR thallium flux, B-score; hit rate 0.84% among 340,000; FluxOR fluorescence; stronger effect = lower value; AID 602410, 2012; B-score at 10 µM;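 active = B-score under library mean minus 4 SD, starting fluorescence ratio at most library mean plus 5 SD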;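 note: more negative B-score means stronger inhibition of thallium flux through KCNK3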
* hit, by the source's call; i = inactive; / = no result shown; ! = a repeat was not active.

SMILES	hERG protect	KCNQ1 pot	KCNK9 block	KCNQ1 block	Kir21 block	KCNK3 block
COc1cccc(NC(=O)Nc2ccncc2)c1	-4	i	i	i	-1.1	i
CC1CCCN(C(=O)c2ccc(Cl)c(S(=O)(=O)N3CCCCCC3)c2)C1 (centres undefined)	/	/	/	/	/	i
O=C(NCC1(c2ccccc2)CCCC1)c1ccccc1Br	-4	i	i	i	-5.3*	i
Cc1cc(O)c(C(C)C)cc1NC(=O)Nc1ccc([N+](=O)[O-])cc1	/	/	/	/	/	-10*
COc1ccccc1OCC#CCNC1CCCCC1C (centres undefined)	-22	i	i	i	-5.5*	i
CCC1(c2ccccc2)NC(=O)N(CC(=O)Nc2ccc(S(=O)(=O)NC3=NCCCCC3)cc2)C1=O (centres undefined)	-17	i	i	i	2.2	i
CCOc1ccc(NC(=O)CN(C)C(=O)c2cn(-c3ccc(F)cc3)nc2-c2cccc(OC)c2)cc1OCC	-12	i	i	7*	2.2	i
O=c1[nH]cc(-c2ccccc2)c(=O)[nH]1	-2	12*	i	i	0.03	i
O=C(Cc1cccc2ccccc12)N/N=C/c1ccc(Sc2cccc3cccnc23)o1	-9	i	-9.8*	i	0.01	/
CN(C)c1oc(-c2ccccc2[N+](=O)[O-])nc1C#N	4.7*	i	i	i	-0.09	i
COc1ccc(OC)c(NC(=O)C2CCN(C(=O)c3cccs3)CC2)c1	-10	i	i	i	0.52	i
CNc1nc(SC)nc2ccccc12	6.6*	i	i	i	-1.5	i
Cc1cc(OCC(=O)N(C)Cc2ccccc2)ccc1Br	-8	i	-7.3*	i	1.3	i
COc1ccc(CCC(=O)NC2CCC(C)CC2)cc1 (centres undefined)	-2	i	i	i	1.8	i
O=C(O)COc1ccccc1/C=N/NC(=O)CSc1nnc(-c2ccc(Cl)cc2)n1C1CCCCC1	-8	i	i	i	1.1	i
O=C(NCCCN1CCCC1=O)C1CCN(S(=O)(=O)c2ccc(Cl)cc2)CC1	/	/	/	/	/	i
Cc1c(OCC(=O)NCCN2CCOCC2)ccc2c1oc(=O)c1ccccc12	-22	i	i	i	0.47	i
COc1cc(/C=C/CN2CCN(Cc3ccc(C)o3)C(CCO)C2)ccc1O (centres undefined)	-5	i	i	i	-0.51	i
CCOC(=O)c1c(-c2ccccc2)oc2ccc(OCC(O)CN(C)C)cc12 (centres undefined)	-14	i	i	i	-7.8*	i
Cc1cc(C)c(OCCNCc2ccccc2)c(C)c1	-5	i	i	i	-5*	i
CS(=O)(=O)c1ccc(C(=O)N2CCN(S(=O)(=O)c3ccc(C4CCCCC4)cc3)CC2)cc1	/	/	/	/	/	i
CCOc1cccc(C(=O)Nc2ccc3[nH]ncc3c2)c1	4.9*	i	i	i	-0.15	i
COc1ccc(Nc2c3c(nc4ccc(C)cc24)CCC3)cc1	-10	i	i	8*	-3.8	i
O=C(Cc1cccc(NC(=O)C2CCCN(C(=O)C3CCCC3)C2)c1)Nc1ccc(C(=O)N2CCOCC2)cc1 (centres undefined)	/	/	/	/	/	i
CCOn1c(=O)c(-c2cccc3ccccc23)[n+]([O-])c2ccccc21	-10	i	i	i	-0.68	i
SMILES	hERG protect	KCNQ1 pot	KCNK9 block	KCNQ1 block	Kir21 block	KCNK3 block
c1ccc2c(NCCc3c[nH]c4ccccc34)c3ccccc3nc2c1	-17	i	i	7*	-12*	i
COC(=O)C1CCCN1C(=O)COc1ccc(Cl)cc1Br (centres undefined)	5.1*	8*	i	i	0.32	i
COc1cc(CN(C)Cc2cccc3ccccc23)cc([N+](=O)[O-])c1O	-2	i	i	i	1.8	i
CC1=C(C(=O)OC(C)C)C(c2ccc(Cl)cc2)n2c(s/c(=C\c3ccc(OCC(=O)O)cc3)c2=O)=N1 (centres undefined)	-1	i	i	7*	-2	i
Cc1ccc(S(=O)(=O)NCc2c(-c3ccccc3)noc2C)cc1	-10	i	i	i	-4.3*	i
O=C(Nc1cccc(-c2nc3cccnc3s2)c1)c1ccco1	-14	i	i	i	-0.67	i
CC1CCN(C(=O)CN(c2ccc(Cl)c(C(F)(F)F)c2)S(C)(=O)=O)CC1	-7	i	i	i	-1.2	i
CCCn1c2ccc(C)cc2c2nnc(SCCN3CCOCC3)nc21	-17	i	i	i	-2.3	i
FC(F)(F)c1cc(-c2cccs2)nc2cc(-c3cccs3)nn12	-1	i	i	6*	0.81	i
CN(c1ccccc1)P(=O)(N(C)c1ccccc1)N(C)c1ccccc1	-18	i	i	i	-5.5*	i
Oc1oc(-c2ccc(Br)cc2)nc1/C=N/c1ccccn1	-7	i	i	i	0.11	i
NNC(=O)c1ccc2nc(-c3ccc(Br)cc3)cn2c1	-13	i	i	i	-0.65	i
CN(C)CCCN(C(=O)c1ccc(S(=O)(=O)N2CCCCCC2)cc1)c1nc2c(F)cc(F)cc2s1	-20	i	i	i	1.2	i
COc1ccc2c(CC(=O)OCC(=O)c3ccc(F)cc3)coc2c1	/	/	/	/	/	i
CSc1ccccc1NC(=O)CN(C)C(C)C(=O)NCc1ccc2c(c1)OCO2 (centres undefined)	/	/	/	/	/	i
CC1(C)Cc2nc(NC3CCCCC3)c(C#N)cc2CO1	-3	i	i	i	0.21	i

Screens deposited in PubChem BioAssay by Johns Hopkins Ion Channel Center.
